{
  "source": "ChEMBL document CHEMBL4020794",
  "about": "“Inhibition of phosphatidylinositol-3-kinase by the furanosesquiterpenoid hibiscone C” (Bioorg Med Chem Lett, 2017)",
  "key": {"Mus musculus [1]": {"species_on_record": "Mus musculus", "assay": "Inhibition of PI3K in C57BL/6 mouse IL2 starved T cells assessed as decrease in IL-2 restimulated Akt phosphorylation at 100 uM preincubated for 30 mins followed by recombinant human IL-2 addition measured after 1 to 3 hrs by Western blot analysis", "procedure,_shortened": "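Activated T cells deprived of IL-2 overnight, pretreated 30 min with 100 µM compound or DMSO vehicle, then stimulated with 1000 U/mL recombinant human IL-2 for the indicated times. Phospho-Akt detected by Western blot, actin as loading control. Three independent experiments.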"}, "T-cell [2]": {"test_system": "T-cell", "assay": "Cytotoxicity against C57BL/6 mouse T cells assessed as reduction in cell viability at 100 uM after 24 hrs by trypan blue assay", "type": "functional, cell-based", "procedure,_shortened": "(§1)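 Activated T cells in growth (not IL-2 starved) culture, duplicate samples, given DMSO vehicle or compound at the indicated doses. Followed over 24 h. At set time points, cells counted for proliferation and viability scored by trypan blue exclusion.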"}, "Mus musculus [3]": {"species_on_record": "Mus musculus", "assay": "Inhibition of PI3K in C57BL/6 mouse T cells assessed as decrease in Akt phosphorylation at <10 uM after 1 hr by Western blot analysis", "type": "cell-based"}, "Mus musculus [4]": {"species_on_record": "Mus musculus", "assay": "Competitive inhibition of PI3K in C57BL/6 mouse T cells assessed as decrease in Akt phosphorylation at 100 uM after 1 to 3 hrs by Western blot analysis", "type": "cell-based", "procedure,_shortened": "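Growing activated T cells, not starved of IL-2, exposed to 100 µM compound or DMSO vehicle for the indicated times. Phospho-Akt detected by Western blot, actin as loading control. Three independent experiments.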"}, "T-cell [5]": {"test_system": "T-cell", "assay": "Antiproliferative activity against C57BL/6 mouse T cells at […] after 18 hrs by trypan blue assay", "type": "functional, cell-based", "procedure,_shortened": "as §1"}},
  "note": "Active and inactive are the calls of the source. The rule behind the calls is not given here.",
  "data": [
    {"smiles": "CC(C)[C@@H]1CC(=O)c2coc3c2[C@H]1C[C@@H](C)C3=O", "values": [
      {"measurement": "inhibition", "setting": "Mus musculus [1]", "value": "Active"},
      {"measurement": "Activity", "setting": "T-cell [2]", "value": "Active"},
      {"measurement": "inhibition", "setting": "Mus musculus [3]", "value": "inactive"},
      {"measurement": "inhibition", "setting": "Mus musculus [4]", "value": "Active"},
      {"measurement": "Activity", "setting": "T-cell [5]", "value": "Active"}
    ]}
  ]
}
